Published values gathered from unrelated publications.
Lines come from different studies, so protocols differ.
Read-out: metabolic stability
Species: rat

NCc1ccc(-c2nn(Cc3ccncc3)c3ccccc23)o1  half-life (liver microsomes; 1 µM, pH 7.4): ~17 min
N#Cc1ccc(C[C@H](Nc2nnc(-c3ccc(F)cc3)s2)C(=O)N2CCc3ccccc32)cc1  half-life (liver microsomes; 10 µM, pH 7.4): 19.3 min
Cc1[nH]c(C)c(S(=O)(=O)Nc2ccc(C(F)(F)F)c(Cl)c2)c1C(=O)N(C)C  half-life (liver microsomes): 5.7 min
COc1cc(-c2cc(C(C)=O)n3ccccc23)c(OC)cc1Cn1ccnc1  half-life (liver microsomes; 1 µM, pH 7.4): 94.3 min
CCN(CC)Cc1ccc2cc(COC(=O)Nc3ccc(C(=O)NO)cc3)ccc2c1  half-life (liver microsomes; pH 7.4): 92.9 min
OCc1ccc(-c2nn(Cc3ccncc3)c3ccccc23)o1  half-life (liver microsomes; 1 µM, pH 7.4): 12 min
N#Cc1ccc(C[C@H](NC(=O)c2cc3ccc(F)cc3[nH]2)C(=O)N2CCc3ccccc32)cc1  half-life (liver microsomes; 10 µM, pH 7.4): 105 min
Cc1[nH]c(C)c(S(=O)(=O)Nc2ccc(C(F)(F)F)c(Cl)c2)c1C(=O)N1CCC(F)(F)C1  half-life (liver microsomes): 8 min
N#Cc1ccc(C[C@H](Nc2nnc(-c3ccc(Br)cc3)o2)C(=O)N2CCc3ccccc32)cc1  half-life (liver microsomes; 10 µM, pH 7.4): 27 min
NCc1ccc(-c2nn(Cc3ccccc3)c3ccccc23)o1  half-life (liver microsomes; 1 µM, pH 7.4): > 30 min
O=C(Nc1ccc(OC(F)(F)Cl)cc1)c1cnc(N2CC[C@@H](O)C2)c(-c2ccn[nH]2)c1  half-life (liver microsomes; 1 µM, pH 7.4): 179 min
COc1ccccc1Cn1nc(-c2ccc(CO)o2)c2ccccc21  half-life (liver microsomes; 1 µM, pH 7.4): 2 min
N#Cc1ccc(C[C@H](Nc2nnc(-c3ccc(Br)cc3)s2)C(=O)N2CCc3ccccc32)cc1  half-life (liver microsomes; 10 µM, pH 7.4): 15 min
C=CCn1c(=O)c2cnc(Nc3ccc(N4CCN(C)CC4)cc3)nc2n1-c1ccc2c(n1)[C@@](O)(CC)CC2  half-life (hepatocytes): 175 min
